# Assay outcomes: PubChem, several laboratories
# APJ antag: blocks the human apelin receptor APJ; P35414; inhibition, % at 20 µM; CHO-K1 APJ beta-arrestin complementation, luminescence; AID 2521; 330,000 tested, 0.32% active;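 active means inhibition above about 40% at 20 µM, limit read from the data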;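 further: cells challenged with 10 nM apelin-13 agonist together with compound; plate controls were apelin-13 plus DMSO wells for no effect and DMSO wells lacking apelin-13 for full effect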
# HTR2A ag: activates the mouse 5-HT2A serotonin receptor. P35363. CHO-K1 mHTR2A beta-arrestin complementation, luminescence; percent of 30 µM serotonin response. activation, % at 7.6 µM. 360,000 tested, 0.66% active. AID 624169;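 active means activation above a run cutoff, the mean activation of all tested compounds plus 3 SD, cut at about 14% in these data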;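 further: 0% = plate median of compound wells and 100% = 30 µM serotonin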
# Target sequence (P35363 whole entry, looked up): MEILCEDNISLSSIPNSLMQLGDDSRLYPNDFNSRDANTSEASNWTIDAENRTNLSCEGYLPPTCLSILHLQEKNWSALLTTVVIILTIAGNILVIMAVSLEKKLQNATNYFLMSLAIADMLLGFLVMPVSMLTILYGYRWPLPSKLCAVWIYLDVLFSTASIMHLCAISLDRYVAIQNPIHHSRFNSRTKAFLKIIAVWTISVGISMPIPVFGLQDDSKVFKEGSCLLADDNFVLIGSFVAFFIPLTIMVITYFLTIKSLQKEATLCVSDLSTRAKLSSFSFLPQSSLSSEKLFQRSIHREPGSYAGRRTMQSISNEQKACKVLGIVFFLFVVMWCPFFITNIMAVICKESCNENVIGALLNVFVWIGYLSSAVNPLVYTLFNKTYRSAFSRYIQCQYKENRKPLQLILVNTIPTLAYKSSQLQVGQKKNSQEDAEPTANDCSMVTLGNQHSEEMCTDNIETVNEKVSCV
# CXCR6 inh: CXCR6 (human) receptor inhibition | AID 602244 | 360,000 tested, 0.36% active | CHO-K1 PathHunter CXCR6 beta-arrestin, luminescence | inhibition, % at 20 µM; in the data active means inhibition above about 34%, passing the limit was not always enough;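 further: antagonist mode with CXCL16 agonist at 10 nM final; 0% = 10 nM CXCL16 with DMSO and 100% = unstimulated wells without agonist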
# APJ agonist: APJ receptor agonism. activation, % at 20 µM. P35414. AID 2520. CHO-K1 APJ PathHunter beta-arrestin, luminescence; 0% DMSO wells, 100% apelin. 330,000 tested, 0.11% active;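 active means activation more than six SD over the plate average, tested at 20 µM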;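 further: 0% = DMSO alone and 100% = apelin-13 at 10 nM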
#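 Assay system: engineered CHO-K1 APJ arrestin reporter cells; Amount: 1000 CHO-K1 reporter cells seeded per well; Dosing: one dose, 20 µM compound, 1% DMSO; Times: compound stimulation 90 min at 25 °C, detection 60 min; Measured by: luminescent beta-gal fragment complementation, chemiluminescent substrate; Read-out: APJ–arrestin association signal; Controls: DMSO vs Apelin-13 10 nM.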
# CCR6 antag: CCR6 (human) receptor antagonism; CHO-K1 CCR6 PathHunter beta-arrestin, luminescence, CCL20-stimulated; inhibition, % at 20 µM; 340,000 tested, 0.49% active;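 active means compounds whose inhibition of the agonist-driven luminescence signal at 20 µM reaches about 50%, limit read from the data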;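 further: cells stimulated with CCL20 at 14 nM final; plate controls were DMSO with CCL20 for no effect and DMSO without agonist for full effect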
# EBI2 block: antagonists of human EBI2 receptor; EBI2 beta-arrestin recruitment, luminescence, 7a,25-OHC stimulated; inhibition, % at 5 µM; 360,000 tested, 0.81% active; P32249; AID 651636; in the data active means inhibition above about 38%;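 further: enzyme fragment complementation signal reports receptor beta-arrestin coupling in cells; 0% = agonist plus DMSO wells and 100% = wells without agonist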
# MOR ag counter: counter-screen for mouse HTR2A agonists: human mu opioid receptor agonists; shares compounds with HTR2A ag; U2OS OPRM1 beta-arrestin PathHunter, luminescence; DMSO 0%, DAMGO 9.3 µM 100%; activation, % at 9.3 µM; 2,300 tested, 5.3% active; AID 624380;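 active means mean activation above the mean of DMSO-only wells plus 3 SD, cut at about 0.5% in these data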
# m5-HT2A ag conf: mouse HTR2A agonism confirmed | shares compounds with HTR2A ag | CHO-K1 PathHunter beta-arrestin recruitment, luminescence; DMSO 0%, 30 µM serotonin 100% | activation, % at 7.6 µM | 2,300 tested, 19% active | AID 624381;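 active means mean activation across triplicates above the hit threshold derived in the original primary screen, cut at about 15% in these data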
# * marks the source's active call; other numbers are inactive results; / = no result given. Sampled rows, rich in hits. Any-hit rate of the full collection: about 2.1%.
SMILES,APJ antag,HTR2A ag,CXCR6 inh,APJ agonist,CCR6 antag,EBI2 block,MOR ag counter,m5-HT2A ag conf
CCCCOC(=O)c1ccc(OC(=O)c2cccnc2)cc1,4.7,-2.9,-2.1,-7.7,14.8,0.4,/,/
O=C(O)c1cc2c(cc1NC(=O)C1CCCC1)OCCO2,-5.2,-9.1,2.4,-3.8,0.9,-20.7,/,/
Cc1cc(C(=O)COC(=O)C23CC4CC(CC(O)(C4)C2)C3)c(C)n1C,8.2,1.4,-0.8,1.0,1.2,-1.9,/,/
Cc1ccc(C)c2[nH]c(=O)c(CN(CCN3CCCC3)C(=O)Nc3ccc(F)cc3)cc12,-0.6,16.6*,7.1,0.7,-14.3,-2.3,-0.5,4.8
O=C1CN(C(=O)COC(=O)CCS(=O)(=O)c2ccccc2Cl)c2ccccc2N1,10.1,-10.2,-2.8,-3.1,9.4,2.4,/,/
CC(=O)C1=C(O)C(=O)OC1c1ccc(C)cc1 (configuration not stated),2.3,-0.8,-4.2,2.6,1.9,-7.9,/,/
O=C(c1ccccc1)c1c[nH]c(C(=O)C(Cl)(Cl)Cl)c1,-10.2,-0.3,0.7,-3.0,15.0,0.6,/,/
O=S(=O)(Nc1ccc(-c2csc(-c3ccccc3)n2)cc1)c1ccccc1,-9.7,17.9*,-5.1,-1.5,5.6,10.0,-0.4,4.7
CNC[C@H](O)c1cccc(O)c1,11.5,17.1*,-2.9,-4.7,13.8,1.9,-0.5,46.7*
CC(CN1CCCCC1)C(=O)NNC(=O)C12CC3CC(CC(C3)C1)C2 (configuration not stated),-1.2,16.0*,6.7,-2.7,-1.0,-1.8,-0.4,-2.9
c1ccc2c(c1)[nH]c1c(N3CCSCC3)ncnc12,8.3,15.0*,-11.9,2.5,4.7,3.7,-0.1,-1.8
Cc1cnc(NC(=O)C2(c3ccccc3)CC2)s1,/,20.6*,-10.5,/,14.7,-0.2,-0.2,-4.6
CCN(CC)c1ccc(/C=C/C(=O)c2ccc(Br)cc2)cc1,/,-4.1,11.3,/,-9.7,37.3,/,/
O=C1CCNc2c(Cl)cccc21,-2.4,14.5*,0.4,-2.4,-15.4,0.6,-0.6,1.9
CN(C)CCCN(C(=O)CCc1ccccc1)c1nc2c(F)cccc2s1,2.0,-7.1,-0.2,-1.1,13.8,-10.5,/,/
CCN(CC)CCCNC(=O)C1CCC(CNS(=O)(=O)c2ccc(Cl)cc2)CC1 (configuration not stated),0.5,-7.7,-0.6,-4.0,9.8,-3.9,/,/
COc1cc(C2N(c3cccc(Cl)c3)C(=O)C3CCCN32)cc(OC)c1OC (configuration not stated),1.8,21.2*,0.4,1.3,-11.5,-2.9,-0.6,0.5
C#CCOCCOCCOCCNc1nc(N2CCN(C(=O)CCCCCCCCCCNC(=O)Cn3cc(CCCCCN)nn3)CC2)nc(N2CCN(C(=O)CCCCCCCCCCNC(=O)[C@H]([C@@H](C)CC)n3cc(CCCCN=C(N)N)nn3)CC2)n1,22.2,-4.4,39.8,17.0,-27.2,-7.3,/,/
Cc1nc2ccc(S(=O)(=O)CCC(=O)NCc3ccc(Cl)cc3)cc2s1,/,20.8*,4.1,/,/,13.2,0.2,-0.6
O=C(CN1C(=O)NC(Cc2ccccc2)C1=O)Nc1ccccc1OC(F)F (configuration not stated),27.8,17.6*,1.7,-6.9,3.9,-14.6,-0.3,-0.1
COc1ccc(S(=O)(=O)N(C)CC(=O)N2CCCCC2)cc1Cl,16.0,14.5*,-5.5,-2.6,12.9,-11.8,-0.5,-0.7
Cc1cc(C(=O)N2CCN(Cc3ccc4c(c3)OCO4)CC2)on1,-4.5,1.2,0.9,-4.6,-1.2,-9.3,/,/
BrC(/C=N/N1CCN(Cc2ccccc2)CC1)=C/c1ccccc1,9.1,23.6*,0.4,-6.6,12.5,6.2,-0.5,0.0
Cc1occc1C(=O)N1CCCC(N2CCN(c3cccc(Cl)c3)CC2)C1 (configuration not stated),-8.0,-6.8,2.6,2.4,2.3,1.1,/,/
CC(=O)OC1C=CCC2C(=O)c3cccc(O)c3C(O)C12 (configuration not stated),/,16.7*,-19.6,/,3.1,-17.6,-0.2,-0.2
SMILES,APJ antag,HTR2A ag,CXCR6 inh,APJ agonist,CCR6 antag,EBI2 block,MOR ag counter,m5-HT2A ag conf
CCOc1ccc(CCNC(=O)C2CCCN(S(=O)(=O)N3CC(C)CC(C)C3)C2)cc1OCC (configuration not stated),4.6,-7.2,0.1,0.6,5.4,-1.1,/,/
CC(C)(CN1CCCN(CC(C)(C)C(=O)O)C1=O)C(=O)O,/,-6.0,-7.1,/,/,-9.5,/,/
S=C(Nc1ccccc1Cl)NC1CCN(Cc2ccccc2)CC1,-1.7,-5.3,11.6,-2.1,14.3,-6.9,/,/
Cc1cnc(CN(C)C(=O)C2CCC(=O)N(CCc3ccccc3)C2)[nH]1 (configuration not stated),5.8,20.1*,4.7,-0.8,2.5,2.6,-0.8,-3.5
Cc1ccc(NC(=O)Cn2sc3nc(C)cc(C)c3c2=O)c(Cl)c1,-14.5,11.0,7.8,-0.1,12.4,7.2,/,/
O=C(CN1CCN(c2ccccn2)CC1)Nc1cccc(S(=O)(=O)N2CCCC2)c1,3.7,19.4*,8.2,-1.0,9.8,-0.1,0.2,69.1*
COc1ccc(NC(=O)CSc2nc3ccc(Nc4nc(N5CCOCC5)nc(N5CCOCC5)n4)cc3s2)cc1,-22.4,14.7*,4.9,0.8,7.4,12.2,0.1,18.5*
NC[C@H](O)c1ccc(O)c(O)c1,9.8,35.6*,1.4,-1.6,-8.1,-3.2,-0.1,143.3*
COc1ccc(OCCN2CCN(C(=O)c3ccc(OC)cc3)CC2)cc1,-14.0,-5.8,9.7,-1.3,6.0,43.7,/,/
Cc1cc(C)n(C(=O)c2cc([N+](=O)[O-])cc([N+](=O)[O-])c2)n1,-26.9,44.7*,-23.2,-0.9,-15.0,-1.4,-0.2,-3.5
N#Cc1ccc(OCC(=O)N2CCCC2=O)cc1,0.0,15.2*,-17.4,-1.4,4.4,-2.6,0.7*,2.1
